Assay results as given in ChEMBL document CHEMBL1149284, “Discovery of pyrano[3,4-b]indoles as potent and selective HCV NS5B polymerase inhibitors” (J Med Chem, 2004).
Calls of active or inactive are those of the source. The calls are words filed in the database; no cut-off is given here.

Key:
[1] = Inhibition of HCV NS5B polymerase; design: species or system Hepacivirus hominis
Outline: (§1)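 In vitro nucleotide incorporation assay using functionally active recombinant NS5B with a hairpin-like primed RNA substrate. Controls: enzyme without compound (positive) and enzyme with basilen blue (negative). Result reported as IC50.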

[2] = Cytotoxicity against Huh7 cells by MTS assay; assay type: cell-based; details: human, huh-7
Outline: (§2)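 MTS metabolic assay run on rapidly dividing and on stationary cells.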

[3] = Inhibition of HIV reverse transcriptase; design: species or system Human immunodeficiency virus
[4] = biological target: DNA polymerase beta (Homo sapiens, UniProt P06746); test: Inhibition of human DNA polymerase beta
[5] = Inhibition of helicase; design: species or system Homo sapiens
[6] = Inhibition of calf thymus polymerase alpha; design: species or system Bos taurus
[7] = tested on: Vero; test: Cytotoxicity against Vero cells by MTS assay; assay type: cell-based; details: chlorocebus sabaeus; outline: as §2
[8] = Inhibition of HCV 1a NS5B polymerase; design: species or system Hepatitis C virus subtype 1a
Outline: (§3)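 In vitro nucleotide incorporation assay using functionally active recombinant NS5B enzyme and a hairpin-like primed RNA substrate. Enzyme without compound served as the positive control, and enzyme with basilen blue dye as the negative control. IC50 values were determined.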

[9] = species: Homo sapiens; test: Inhibition of human mitochondrial DNA polymerase gamma up to 80 uM
[10] = tested on: Hepatitis C virus; test: Reduction of viral protein in Huh7 cells containing HCV sub-genomic replicon after 3 days; assay type: functional, organism-based; details: Hepacivirus hominis; Huh-7
[11] = tested on: Hepatitis C virus; test: Inhibition of HCV 1b NS5B polymerase; design: species or system Hepatitis C virus subtype 1b; outline: as §1
[12] = tested on: Hepatitis C virus; test: Reduction of viral RNA in Huh7 cells containing HCV sub-genomic replicon after 3 days; assay type: functional, organism-based, Hepacivirus hominis; details: Huh-7, 72 h
[13] = Inhibition of HCV 3a NS5B polymerase; design: species or system Hepatitis C virus subtype 3a; outline: as §3

Compound | IC50 [1] [nM] | Activity [2] | also measured
CCCC1(CC(=O)O)OCCc2c1[nH]c1c(Cl)ccc(Cl)c21 (centres undefined) | 270 |  | 
CCC[C@]1(CC(=O)O)OCCc2c1[nH]c1c(F)ccc(C#N)c21 | 440 | > 50 µM | 
CCCC1(CC(=O)O)OCCc2c1[nH]c1c(Cl)ccc(CC)c21 (centres undefined) | 3000 | Not Active | IC50 [3]: > 100000 nM; IC50 [4]: > 100000 nM; IC50 [5]: > 75000 nM; IC50 [6]: > 100000 nM; Activity [7]: Not Active
CCCC1(CC(=O)O)OCCc2c1[nH]c1cccc(Cl)c21 (centres undefined) | 6000 |  | 
CCC[C@@]1(CC(=O)O)OCCc2c1[nH]c1c(Cl)ccc(CC)c21 | > 15000 | > 50 µM | 
CCCC1(CC(=O)O)OCCc2c1[nH]c1c(C)ccc(C#N)c21 (single isomer, unassigned) | 2400 | > 50 µM | 
CCCC1(CC(=O)O)OCCc2c1[nH]c1c(C)ccc(C#N)c21 (centres undefined) | 570 |  | 
CCC[C@@]1(CC(=O)O)OCCc2c1[nH]c1c(C)cc(F)c(C#N)c21 | 630 | > 50 µM | 
CCC[C@]1(CC(=O)O)OCCc2c1[nH]c1c(C)cc(F)c(C#N)c21 | 80 | > 50 µM | 
CCC[C@@]1(CC(=O)O)OCCc2c1[nH]c1c(F)ccc(C#N)c21 | 5200 | > 50 µM | 
CCCC1(CC(=O)O)OCCc2c1[nH]c1c(F)ccc(C#N)c21 (centres undefined) | 1000 |  | 
CCc1ccc(Cl)c2[nH]c3c(c12)CCOC3(CC)CC(=O)O (centres undefined) | > 30000 |  | 
CCC[C@]1(CC(=O)O)OCCc2c1[nH]c1c(C)ccc(C#N)c21 | 330 |  | IC50 [8]: 300 nM; Activity [9]: inactive; Activity [10]: Dose-dependent effect; IC50 [11]: 300 nM; EC50 [12]: 4800 nM; IC50 [13]: 300 nM
CCCC1(CC(=O)OCC)OCCc2c1[nH]c1c(C)ccc(C#N)c21 (centres undefined) | > 30000 |  | 
CCC[C@@]1(CC(=O)O)OCCc2c1[nH]c1c(Cl)ccc(Cl)c21 | 1100 | 49 µM | 
CCC[C@]1(CC(=O)O)OCCc2c1[nH]c1c(Cl)ccc(Cl)c21 | 60 | 33 µM | 
CCC[C@]1(CC(=O)O)OCCc2c1[nH]c1c(Cl)ccc(CC)c21 | 2000 | > 50 µM | 
CCCC1(CC(=O)O)OCCc2c1[nH]c1c(C)cc(F)c(C#N)c21 (centres undefined) | 120 |  | 
